The values that follow come from BindingDB's records for doi:10.1016/j.bmcl.2019.126908 (University of California Davis, 2020).

pIC50: −log10 of the molar value.

This assay addresses T1, Bifunctional epoxide hydrolase 2 (Homo sapiens, UniProt P34913).
T1 sequence (P34913 whole entry): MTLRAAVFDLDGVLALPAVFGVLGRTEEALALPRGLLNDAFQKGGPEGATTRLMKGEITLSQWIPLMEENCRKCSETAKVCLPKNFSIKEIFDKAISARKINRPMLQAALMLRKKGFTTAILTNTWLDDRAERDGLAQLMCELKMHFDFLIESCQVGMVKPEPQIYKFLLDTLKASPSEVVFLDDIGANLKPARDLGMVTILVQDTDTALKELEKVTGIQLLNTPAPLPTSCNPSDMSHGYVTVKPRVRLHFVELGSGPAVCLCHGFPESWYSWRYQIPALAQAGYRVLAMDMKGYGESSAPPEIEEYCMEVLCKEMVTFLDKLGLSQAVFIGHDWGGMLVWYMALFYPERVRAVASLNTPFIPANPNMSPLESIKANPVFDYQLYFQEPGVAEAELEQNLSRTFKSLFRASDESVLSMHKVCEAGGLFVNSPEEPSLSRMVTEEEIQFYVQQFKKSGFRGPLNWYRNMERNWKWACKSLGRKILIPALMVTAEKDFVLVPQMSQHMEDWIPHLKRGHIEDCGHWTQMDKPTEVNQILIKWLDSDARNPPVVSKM
Put plainly: Inhibition of human soluble epoxide hydrolase by kinetic fluorescent assay. The method, boiled down:
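Kinetic fluorescent read-out; each value is the mean of three separate experiments.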

As a reminder, the pIC50 is the IC50 on a negative log10 scale, so that one unit is a factor of ten. The low end stands for a large IC50, the high end for a small IC50. In turn, `CC(NC(=O)Nc1ccccc1F)C12CC3CC(CC(C3)C1)C2` (configuration not stated) had a pIC50 of 7.25. For `O=C(Nc1ccc(C23CC4CC(CC(C4)C2)C3)cc1)Nc1ccccc1F` the value was 7.03.
